Source: ChEMBL document CHEMBL1140053, “Discovery of antimycobacterial spiro-piperidin-4-ones: an atom economic, stereoselective synthesis, and biological intervention” (J Med Chem, 2008)
In brackets after ≈: the same amount, converted by molar mass.

These molecules were tested on Mycobacterium tuberculosis (assay: Antimycobacterial activity against multidrug-resistant Mycobacterium tuberculosis by agar dilution method).
Format: functional
Procedure, shortened: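 Clinical MDR isolate resistant to isoniazid, rifampicin, ethambutol and ofloxacin. Agar dilution in Middlebrook 7H11 agar with OADC, pH 7.40, NCCLS-like method, run in duplicate. MIC is the lowest concentration giving complete inhibition of growth.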
In the case of `CN1C/C(=C\c2ccc(Cl)cc2Cl)C(=O)[C@]2(C1)[C@@H](c1ccc(Cl)cc1Cl)CN(C)[C@@]21C(=O)Nc2ccccc21` (racemic), the MIC is reported as 2.59 µg/mL (≈ 4.31 µM).
`CN1C/C(=C\c2ccccc2Cl)C(=O)[C@]2(C1)[C@@H](c1ccccc1Cl)CN(C)[C@@]21C(=O)Nc2ccccc21` (racemic) showed an MIC of 0.08 µg/mL (≈ 0.15 µM).
`CN1C/C(=C\c2ccco2)C(=O)[C@]2(C1)[C@@H](c1ccco1)CN(C)[C@@]21C(=O)Nc2ccccc21` (racemic) gave an MIC of 3.52 µg/mL (≈ 7.94 µM).
With `Cc1ccc(/C=C2\CN(C)C[C@@]3(C2=O)[C@@H](c2ccc(C)cc2)[C@H](c2ccccc2)N[C@@]32C(=O)Nc3ccccc32)cc1` (racemic) the MIC was 1.41 µg/mL (≈ 2.55 µM).
`COc1ccccc1/C=C1\CN(C)C[C@@]2(C1=O)[C@@H](c1ccccc1OC)CN(C)[C@@]21C(=O)Nc2ccccc21` (racemic) showed an MIC of 1.49 µg/mL (≈ 2.85 µM).
`Cc1ccccc1/C=C1\CN(C)C[C@@]2(C1=O)[C@@H](c1ccccc1C)[C@H](c1ccccc1)N[C@@]21C(=O)Nc2ccccc21` (racemic) gave an MIC of 2.82 µg/mL (≈ 5.09 µM).
`CN1C/C(=C\c2ccc(F)cc2)C(=O)[C@]2(C1)[C@@H](c1ccc(F)cc1)[C@@H]1CCCN1[C@@]21C(=O)Nc2ccccc21` (racemic) showed an MIC of 2.97 µg/mL (≈ 5.65 µM).
In the case of `COc1ccc(/C=C2\CN(C)C[C@@]3(C2=O)[C@@H](c2ccc(OC)cc2)CN(C)[C@@]32C(=O)Nc3ccccc32)cc1` (racemic), the MIC is reported as 0.36 µg/mL (≈ 0.688 µM).
`CN1C/C(=C\c2ccccc2Cl)C(=O)[C@]2(C1)[C@@H](c1ccccc1Cl)[C@@H]1CCCN1[C@@]21C(=O)Nc2ccccc21` (racemic) gave an MIC of 0.71 µg/mL (≈ 1.27 µM).
For `CN1C/C(=C\c2cccc3ccccc23)C(=O)[C@]2(C1)[C@@H](c1cccc3ccccc13)[C@@H]1CCCN1[C@@]21C(=O)Nc2ccccc21` (racemic), the MIC was 5.31 µg/mL (≈ 9 µM).
`NNC(=O)c1ccncc1` [ISONIAZID] was tested, and the MIC was 45.6 µg/mL (≈ 332 µM).
In the case of `Cc1ccccc1/C=C1\CN(C)C[C@@]2(C1=O)[C@@H](c1ccccc1C)CN(C)[C@@]21C(=O)Nc2ccccc21` (racemic), the MIC is reported as 0.39 µg/mL (≈ 0.793 µM).
Molecule `COc1ccc(/C=C2\CN(C)C[C@@]3(C2=O)[C@@H](c2ccc(OC)cc2)[C@H](c2ccccc2)N[C@@]32C(=O)Nc3ccccc32)cc1` (racemic) has an MIC of 0.67 µg/mL (≈ 1.14 µM).
`CN1C/C(=C\c2ccccc2)C(=O)[C@]2(C1)[C@@H](c1ccccc1)[C@H](c1ccccc1)N[C@@]21C(=O)Nc2ccccc21` (racemic) showed an MIC of 1.49 µg/mL (≈ 2.83 µM).
Molecule `CN1C/C(=C\c2cccc(F)c2)C(=O)[C@]2(C1)[C@@H](c1cccc(F)c1)CN(C)[C@@]21C(=O)Nc2ccccc21` (racemic) has an MIC of 1.56 µg/mL (≈ 3.12 µM).
`CN1C/C(=C\c2cccs2)C(=O)[C@]2(C1)[C@@H](c1cccs1)CN(C)[C@@]21C(=O)Nc2ccccc21` (racemic) was tested, and the MIC was 3.28 µg/mL (≈ 6.9 µM).
In the case of `CN1C/C(=C\c2ccc(F)cc2)C(=O)[C@]2(C1)[C@@H](c1ccc(F)cc1)[C@H](c1ccccc1)N[C@@]21C(=O)Nc2ccccc21` (racemic), the MIC is reported as 0.16 µg/mL (≈ 0.285 µM).
For `COc1ccccc1/C=C1\CN(C)C[C@@]2(C1=O)[C@@H](c1ccccc1OC)[C@H](c1ccccc1)N[C@@]21C(=O)Nc2ccccc21` (racemic), the MIC was 2.67 µg/mL (≈ 4.56 µM).
Molecule `CN1C/C(=C\c2ccccc2Cl)C(=O)[C@]2(C1)[C@@H](c1ccccc1Cl)[C@H](c1ccccc1)N[C@@]21C(=O)Nc2ccccc21` (racemic) has an MIC of 5.27 µg/mL (≈ 8.86 µM).
`COc1ccccc1/C=C1\CN(C)C[C@@]2(C1=O)[C@@H](c1ccccc1OC)[C@@H]1CCCN1[C@@]21C(=O)Nc2ccccc21` (racemic) gave an MIC of 0.71 µg/mL (≈ 1.29 µM).
With `CN1C/C(=C\c2cccs2)C(=O)[C@]2(C1)[C@@H](c1cccs1)[C@@H]1CCCN1[C@@]21C(=O)Nc2ccccc21` (racemic) the MIC was 0.38 µg/mL (≈ 0.757 µM).
`CN1C/C(=C\c2ccc(Cl)cc2Cl)C(=O)[C@]2(C1)[C@@H](c1ccc(Cl)cc1Cl)[C@H](c1ccccc1)N[C@@]21C(=O)Nc2ccccc21` (racemic) was tested, and the MIC was 2.35 µg/mL (≈ 3.54 µM).
